According to ChEMBL document CHEMBL3822412, “Exploiting Protein Conformational Change to Optimize Adenosine-Derived Inhibitors of HSP70” (J Med Chem, 2016):

Biological target: Heat shock cognate 71 kDa protein (Homo sapiens, UniProt P11142)
Experiment: Binding affinity to human truncated HSC70 NBD (1 to 381 residues) by SPR analysis
Outline: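 Human HSC70-NBD (residues 1-381) amine-coupled to a CM5 chip to ~5000 RU, with 750 µM ADP present during coupling. Running buffer PBS pH 7.4 with 0.05% Tween20 and 5% DMSO. Eight-point dose response over 50–2000, 5–200 or 0.0625–2.5 µM. Flow 30 µL/min, 60 s injection, 120 s dissociation, no regeneration, unmodified reference cell. KD taken from equilibrium binding curves fitted to a 1:1 model. Geometric mean ± SEM, n≥3.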

Chain of Heat shock cognate 71 kDa protein (P11142 whole entry, the tested form may be a part): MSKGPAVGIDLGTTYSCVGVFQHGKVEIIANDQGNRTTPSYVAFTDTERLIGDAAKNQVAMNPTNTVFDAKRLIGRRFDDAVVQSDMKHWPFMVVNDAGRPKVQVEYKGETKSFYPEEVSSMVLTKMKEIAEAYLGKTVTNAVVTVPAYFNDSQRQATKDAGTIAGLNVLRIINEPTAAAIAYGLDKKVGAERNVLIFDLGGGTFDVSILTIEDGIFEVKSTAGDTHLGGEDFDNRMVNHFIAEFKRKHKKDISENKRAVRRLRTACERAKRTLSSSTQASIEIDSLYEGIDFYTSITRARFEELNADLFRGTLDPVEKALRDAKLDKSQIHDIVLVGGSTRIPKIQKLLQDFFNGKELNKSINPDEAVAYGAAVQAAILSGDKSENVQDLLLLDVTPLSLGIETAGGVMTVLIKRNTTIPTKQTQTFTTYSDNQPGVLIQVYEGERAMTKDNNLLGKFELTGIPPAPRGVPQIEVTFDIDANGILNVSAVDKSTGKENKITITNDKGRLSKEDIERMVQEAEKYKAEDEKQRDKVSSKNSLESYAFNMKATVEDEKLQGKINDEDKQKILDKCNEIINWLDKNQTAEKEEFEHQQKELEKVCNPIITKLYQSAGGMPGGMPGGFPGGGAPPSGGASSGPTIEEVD

| SMILES | Kd (read-out: Kd) [µM] | Kd (read-out: pKd (converted)) [µM] |
| --- | --- | --- |
| Nc1ncnc2c1nc(NCc1ccc(Cl)c(Cl)c1)n2[C@@H]1O[C@H](CO)[C@@H](O)[C@H]1O | 3.5 | – |
| CNc1nc2c(N)ncnc2n1[C@@H]1O[C@H](CO)[C@@H](O)[C@H]1O | 17 | – |
| Cc1ccc(CNc2nc3c(N)ncnc3n2[C@@H]2O[C@H](CO)[C@@H](O)[C@H]2O)cc1 | 0.3 | – |
| CNc1nc2c(N)ncnc2n1[C@@H]1O[C@H](C)[C@@H](O)[C@H]1O | 27 | – |
| Nc1ncnc2c1nc(NCc1ccc3ncccc3c1)n2[C@@H]1O[C@H](CO)[C@@H](O)[C@H]1O | 0.72 | – |
| Nc1ncnc2c1nc(N)n2[C@@H]1O[C@H](CO)[C@@H](O)[C@H]1O | 7 | – |
| COc1nc2c(N)ncnc2n1[C@@H]1O[C@H](CO)[C@@H](O)[C@H]1O | > 1000 | – |
| N#Cc1c(NCc2ccccc2)n([C@@H]2O[C@H](CO)[C@@H](O)[C@H]2O)c2ncnc(N)c12 | 2.8 | – |
| Nc1ncnc2c1ncn2[C@@H]1O[C@H](COP(=O)(O)OP(=O)(O)O)[C@@H](O)[C@H]1O [ADENOSINE DIPHOSPHATE] | 0.32 | – |
| CNc1c(C(N)=O)c2c(N)ncnc2n1[C@@H]1O[C@H](CO)[C@@H](O)[C@H]1O | 30 | – |
| C[C@H]1O[C@@H](n2cnc3c(N)ncnc32)[C@H](O)[C@@H]1O [5'-Deoxyadenosine] | 130 | – |
| Nc1ncnc2c1ncn2[C@@H]1O[C@H](CO)[C@@H](O)[C@H]1O [ADENOSINE] | 110 | – |
| N#Cc1cn([C@@H]2O[C@H](CO)[C@@H](O)[C@H]2O)c2ncnc(N)c12 [TOYOCAMYCIN] | – | 91.2 |
| NC(=O)c1cn([C@@H]2O[C@H](CO)[C@@H](O)[C@H]2O)c2ncnc(N)c12 [SANGIVAMYCIN] | – | 3.24 |
| CN(C)c1nc2c(N)ncnc2n1[C@@H]1O[C@H](CO)[C@@H](O)[C@H]1O | > 1000 | – |
| CNc1c(C#N)c2c(N)ncnc2n1[C@@H]1O[C@H](CO)[C@@H](O)[C@H]1O | 3.3 | – |
| Nc1ncnc2c1nc(NCc1ccccc1)n2[C@@H]1O[C@H](CO)[C@@H](O)[C@H]1O | 1.4 | – |
| Nc1ncnc2c1nc(NCc1ccc(F)cc1)n2[C@@H]1O[C@H](CO)[C@@H](O)[C@H]1O | 0.46 | – |
| Nc1ncnc2c1nc(NCc1ccc(Cl)cc1)n2[C@@H]1O[C@H](CO)[C@@H](O)[C@H]1O | 0.28 | – |
| Nc1ncnc2c1ccn2[C@@H]1O[C@H](CO)[C@@H](O)[C@H]1O [TUBERCIDIN] | – | 28.2 |
